{
  "source": "ChEMBL document CHEMBL2203081",
  "about": "(Bioorg Med Chem Lett, 2012)",
  "key": {"[1]": {"target": "Tyrosine-protein kinase CSK (Homo sapiens) (UniProt P41240)", "experiment": "Inhibition of CSK assessed as residual activity at 10 uM", "in_short": "(§1)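 Standard radioactivity-based enzymatic kinase assays on a 131-kinase panel run by the Dundee profiling service; residual kinase activity recorded.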"}, "[2]": {"target": "Serine/threonine-protein kinase 33 (Homo sapiens) (UniProt Q9BYT3)", "experiment": "Inhibition of STK33 assessed as residual activity at 10 uM"}, "[3]": {"target": "Dual specificity mitogen-activated protein kinase kinase 1 (Homo sapiens) (UniProt Q02750)", "experiment": "Inhibition of MKK1 assessed as residual activity at 1 uM"}, "[4]": {"target": "Ephrin type-B receptor 6 (Homo sapiens) (UniProt O15197)", "experiment": "Inhibition of EPHB6 assessed as residual activity at 10 uM relative to control", "in_short": "(§2)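 Competition kinase-binding assay (KINOMEscan) across a non-redundant panel of 329 kinases beyond the radiometric panel; residual binding expressed relative to control.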"}, "[5]": {"target": "Serine/threonine-protein kinase DCLK1 (Homo sapiens) (UniProt O15075)", "experiment": "Inhibition of DCAMKL1 assessed as residual activity at 10 uM relative to control", "in_short": "as §2"}, "[6]": {"target": "Mitogen-activated protein kinase 4 (Homo sapiens) (UniProt P31152)", "experiment": "Inhibition of ERK4 assessed as residual activity at 10 uM relative to control"}, "[7]": {"target": "SRSF protein kinase 1 (Homo sapiens) (UniProt Q96SB4)", "experiment": "Inhibition of SRPK1 assessed as residual activity at 10 uM relative to control"}, "[8]": {"target": "Focal adhesion kinase 1 (Homo sapiens) (UniProt Q05397)", "experiment": "Inhibition of FAK assessed as residual activity at 10 uM relative to control"}, "[9]": {"target": "Serine/threonine-protein kinase DCLK2 (Homo sapiens) (UniProt Q8N568)", "experiment": "Inhibition of DCAMKL2 assessed as residual activity at 10 uM relative to control", "in_short": "as §2"}, "[10]": {"target": "Cyclin-dependent kinase 9 (Homo sapiens) (UniProt P50750)", "experiment": "Inhibition of CDK9 assessed as residual activity at 10 uM relative to control"}, "[11]": {"target": "Dual specificity tyrosine-phosphorylation-regulated kinase 1A (Homo sapiens) (UniProt Q13627)", "experiment": "Inhibition of DYRK1A assessed as residual activity at 10 uM", "in_short": "as §1"}, "[12]": {"target": "Leucine-rich repeat serine/threonine-protein kinase 2 (Mus musculus) (UniProt Q5S006)", "sequence (Q5S006 whole entry)": "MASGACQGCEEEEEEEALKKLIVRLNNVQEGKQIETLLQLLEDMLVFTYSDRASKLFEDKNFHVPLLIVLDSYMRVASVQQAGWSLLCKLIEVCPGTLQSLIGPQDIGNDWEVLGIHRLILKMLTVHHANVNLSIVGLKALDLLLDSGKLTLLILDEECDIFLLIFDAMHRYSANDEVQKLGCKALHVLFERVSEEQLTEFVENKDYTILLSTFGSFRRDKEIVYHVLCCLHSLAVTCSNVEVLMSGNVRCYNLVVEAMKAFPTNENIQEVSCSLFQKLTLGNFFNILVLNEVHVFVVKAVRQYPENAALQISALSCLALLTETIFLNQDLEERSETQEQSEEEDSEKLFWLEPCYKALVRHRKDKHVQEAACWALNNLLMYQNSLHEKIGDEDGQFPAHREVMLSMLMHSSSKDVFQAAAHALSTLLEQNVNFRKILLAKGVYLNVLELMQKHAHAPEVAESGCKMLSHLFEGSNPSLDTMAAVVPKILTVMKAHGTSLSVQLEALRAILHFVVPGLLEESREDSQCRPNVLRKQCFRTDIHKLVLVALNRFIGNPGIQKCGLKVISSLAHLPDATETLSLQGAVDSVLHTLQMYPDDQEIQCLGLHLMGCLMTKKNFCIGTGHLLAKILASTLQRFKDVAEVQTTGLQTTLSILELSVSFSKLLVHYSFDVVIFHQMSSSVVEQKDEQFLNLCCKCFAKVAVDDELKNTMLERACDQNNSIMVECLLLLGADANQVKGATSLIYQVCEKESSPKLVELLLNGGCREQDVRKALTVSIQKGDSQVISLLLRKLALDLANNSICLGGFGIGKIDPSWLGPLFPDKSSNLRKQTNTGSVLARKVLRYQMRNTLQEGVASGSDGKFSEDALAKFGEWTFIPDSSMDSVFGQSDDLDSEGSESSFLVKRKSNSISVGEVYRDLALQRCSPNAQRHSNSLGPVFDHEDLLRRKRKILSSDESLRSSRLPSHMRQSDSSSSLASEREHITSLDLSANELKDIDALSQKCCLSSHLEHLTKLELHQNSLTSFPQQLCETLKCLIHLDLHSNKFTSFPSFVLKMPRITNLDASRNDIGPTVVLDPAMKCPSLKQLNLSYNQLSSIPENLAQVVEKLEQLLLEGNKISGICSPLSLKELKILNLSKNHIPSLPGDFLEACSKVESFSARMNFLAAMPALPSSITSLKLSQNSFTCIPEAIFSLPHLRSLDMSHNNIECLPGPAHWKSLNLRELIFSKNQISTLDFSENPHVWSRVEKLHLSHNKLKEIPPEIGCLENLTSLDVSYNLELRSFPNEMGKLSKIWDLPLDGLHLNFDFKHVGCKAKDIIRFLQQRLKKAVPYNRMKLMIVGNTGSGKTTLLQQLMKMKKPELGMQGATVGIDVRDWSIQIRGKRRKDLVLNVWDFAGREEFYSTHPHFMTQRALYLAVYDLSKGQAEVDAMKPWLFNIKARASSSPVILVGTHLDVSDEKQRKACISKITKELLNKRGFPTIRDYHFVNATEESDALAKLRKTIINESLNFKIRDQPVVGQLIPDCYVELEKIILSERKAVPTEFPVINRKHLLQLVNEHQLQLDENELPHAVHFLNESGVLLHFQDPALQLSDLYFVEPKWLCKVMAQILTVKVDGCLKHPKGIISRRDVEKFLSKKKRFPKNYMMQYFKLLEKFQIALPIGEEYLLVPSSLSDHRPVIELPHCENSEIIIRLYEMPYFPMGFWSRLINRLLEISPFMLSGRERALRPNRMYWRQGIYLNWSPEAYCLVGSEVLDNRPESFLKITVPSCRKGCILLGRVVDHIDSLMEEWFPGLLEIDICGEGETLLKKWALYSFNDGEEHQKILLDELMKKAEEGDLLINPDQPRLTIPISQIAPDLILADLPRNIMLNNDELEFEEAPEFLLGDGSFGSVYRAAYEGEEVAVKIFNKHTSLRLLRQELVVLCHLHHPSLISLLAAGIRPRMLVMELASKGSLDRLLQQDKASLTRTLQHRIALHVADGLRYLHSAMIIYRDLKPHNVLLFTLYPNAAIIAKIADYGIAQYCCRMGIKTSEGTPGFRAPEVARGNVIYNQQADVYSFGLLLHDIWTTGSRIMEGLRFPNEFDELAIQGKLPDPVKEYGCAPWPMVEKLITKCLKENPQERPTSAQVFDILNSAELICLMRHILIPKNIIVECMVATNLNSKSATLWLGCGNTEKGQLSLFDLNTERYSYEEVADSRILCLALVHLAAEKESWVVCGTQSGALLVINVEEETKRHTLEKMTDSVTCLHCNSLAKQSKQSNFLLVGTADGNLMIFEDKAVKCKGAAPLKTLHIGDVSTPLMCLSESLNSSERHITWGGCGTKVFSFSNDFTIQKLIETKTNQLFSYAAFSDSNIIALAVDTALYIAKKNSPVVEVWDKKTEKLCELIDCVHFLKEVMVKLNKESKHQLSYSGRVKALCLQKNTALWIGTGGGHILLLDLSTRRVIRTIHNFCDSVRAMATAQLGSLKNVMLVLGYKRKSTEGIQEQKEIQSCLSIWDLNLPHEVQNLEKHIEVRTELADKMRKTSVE", "experiment": "Inhibition of LRRK2 in Swiss mouse 3T3 cells assessed as inhibition of Ser910 autophosphorylation after 90 mins by immunoblot method", "assay_type": "cell-based", "conditions": "NIH3T3"}, "[13]": {"target": "T1, Serine/threonine-protein kinase D1 (Homo sapiens) (UniProt Q15139)", "T1 sequence (whole entry)": "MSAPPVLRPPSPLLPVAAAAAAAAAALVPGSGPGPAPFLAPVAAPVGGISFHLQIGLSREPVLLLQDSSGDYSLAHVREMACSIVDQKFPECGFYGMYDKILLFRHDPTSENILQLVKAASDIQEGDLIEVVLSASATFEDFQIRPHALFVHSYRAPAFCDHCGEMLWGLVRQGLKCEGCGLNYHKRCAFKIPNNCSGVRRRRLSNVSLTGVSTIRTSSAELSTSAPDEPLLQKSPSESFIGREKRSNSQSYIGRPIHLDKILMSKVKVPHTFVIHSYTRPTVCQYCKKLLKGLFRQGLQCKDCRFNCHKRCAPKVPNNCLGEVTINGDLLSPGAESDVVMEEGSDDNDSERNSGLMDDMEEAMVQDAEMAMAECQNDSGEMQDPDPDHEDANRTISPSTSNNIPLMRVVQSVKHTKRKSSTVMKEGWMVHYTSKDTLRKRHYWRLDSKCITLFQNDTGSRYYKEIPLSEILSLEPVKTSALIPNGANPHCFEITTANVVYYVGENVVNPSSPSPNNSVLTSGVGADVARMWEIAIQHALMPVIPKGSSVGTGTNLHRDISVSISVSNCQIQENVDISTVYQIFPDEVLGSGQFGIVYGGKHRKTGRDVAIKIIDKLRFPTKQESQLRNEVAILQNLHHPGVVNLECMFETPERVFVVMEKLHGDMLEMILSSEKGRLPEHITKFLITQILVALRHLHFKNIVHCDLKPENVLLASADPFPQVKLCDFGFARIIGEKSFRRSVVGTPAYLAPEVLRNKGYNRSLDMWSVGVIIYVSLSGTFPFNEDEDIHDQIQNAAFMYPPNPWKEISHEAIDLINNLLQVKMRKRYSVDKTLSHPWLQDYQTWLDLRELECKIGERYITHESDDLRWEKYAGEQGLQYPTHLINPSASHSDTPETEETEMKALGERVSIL", "experiment": "Inhibition of PKD1 assessed as residual activity at 1 uM"}, "[14]": {"target": "Dual specificity tyrosine-phosphorylation-regulated kinase 3 (Homo sapiens) (UniProt O43781)", "experiment": "Inhibition of DYRK3 assessed as residual activity at 1 uM", "in_short": "as §1"}, "[15]": {"target": "Ribosomal protein S6 kinase alpha-6 (Homo sapiens) (UniProt Q9UK32)", "sequence (Q9UK32 whole entry, the tested form may be a part)": "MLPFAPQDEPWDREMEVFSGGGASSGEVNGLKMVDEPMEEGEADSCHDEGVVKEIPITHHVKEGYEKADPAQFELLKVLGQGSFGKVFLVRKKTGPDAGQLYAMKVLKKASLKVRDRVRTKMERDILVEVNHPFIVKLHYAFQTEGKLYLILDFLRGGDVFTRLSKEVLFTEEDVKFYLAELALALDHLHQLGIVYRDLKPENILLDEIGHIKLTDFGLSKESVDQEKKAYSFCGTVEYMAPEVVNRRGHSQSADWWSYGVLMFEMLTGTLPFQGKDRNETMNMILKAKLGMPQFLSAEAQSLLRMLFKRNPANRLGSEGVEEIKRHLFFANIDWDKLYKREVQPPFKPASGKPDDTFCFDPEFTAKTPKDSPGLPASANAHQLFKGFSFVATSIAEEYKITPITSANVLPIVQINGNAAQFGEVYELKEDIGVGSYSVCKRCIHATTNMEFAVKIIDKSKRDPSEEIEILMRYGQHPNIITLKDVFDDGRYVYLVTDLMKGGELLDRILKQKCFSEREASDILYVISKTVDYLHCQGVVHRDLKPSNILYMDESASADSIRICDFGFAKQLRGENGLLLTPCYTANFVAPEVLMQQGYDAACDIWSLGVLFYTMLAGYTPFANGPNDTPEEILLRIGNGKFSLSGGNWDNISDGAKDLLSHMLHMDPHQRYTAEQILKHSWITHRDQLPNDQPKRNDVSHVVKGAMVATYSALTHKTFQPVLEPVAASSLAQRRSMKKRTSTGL", "experiment": "Inhibition of RSK4 N-terminal domain 1 assessed as residual activity at 10 uM relative to control"}, "[16]": {"target": "Cyclin-dependent kinase 14 (Homo sapiens) (UniProt O94921)", "experiment": "Inhibition of PFTK1 assessed as residual activity at 10 uM relative to control"}, "[17]": {"target": "Ribosomal protein S6 kinase alpha-5 (Homo sapiens) (UniProt O75582)", "experiment": "Inhibition of RPS6KA5 N-terminal domain 1 assessed as residual activity at 10 uM relative to control"}, "[18]": {"target": "Rho-associated protein kinase 2 (Homo sapiens) (UniProt O75116)", "experiment": "Inhibition of ROCK2 assessed as residual activity at 10 uM relative to control"}, "[19]": {"target": "Citron Rho-interacting kinase (Homo sapiens) (UniProt O14578)", "experiment": "Inhibition of CIT assessed as residual activity at 10 uM relative to control"}, "[20]": {"target": "Tyrosine-protein kinase Lyn (Homo sapiens) (UniProt P07948)", "experiment": "Inhibition of LYN assessed as residual activity at 10 uM relative to control"}, "[21]": {"target": "Leucine-rich repeat serine/threonine-protein kinase 2 (Homo sapiens) (UniProt Q5S007)", "conditions": "HEK293, 0.3 to 1 uM"}, "[22]": {"target": "Epidermal growth factor receptor (Homo sapiens) (UniProt P04626+P00533+Q15303+P21860)", "experiment": "Inhibition of EGFR S752-I759del mutant assessed as residual activity at 10 uM relative to control", "assay_type": "protein assay", "in_short": "as §2"}, "Mus musculus": {"tested_on": "Mus musculus", "experiment": "Inhibition of LRRK2 in mouse assessed as inhibition of Ser910 autophosphorylation in spleen at 100 mg/kg, ip by immunoblot method", "assay_type": "functional, organism-based", "set-up": "dose 100 mg/kg"}, "[23]": {"target": "Ephrin type-A receptor 8 (Homo sapiens) (UniProt P29322)", "experiment": "Inhibition of EPHA8 assessed as residual activity at 10 uM relative to control", "in_short": "as §2"}, "[24]": {"target": "Serine/threonine-protein kinase WNK3 (Homo sapiens) (UniProt Q9BYP7)", "sequence (Q9BYP7 whole entry)": "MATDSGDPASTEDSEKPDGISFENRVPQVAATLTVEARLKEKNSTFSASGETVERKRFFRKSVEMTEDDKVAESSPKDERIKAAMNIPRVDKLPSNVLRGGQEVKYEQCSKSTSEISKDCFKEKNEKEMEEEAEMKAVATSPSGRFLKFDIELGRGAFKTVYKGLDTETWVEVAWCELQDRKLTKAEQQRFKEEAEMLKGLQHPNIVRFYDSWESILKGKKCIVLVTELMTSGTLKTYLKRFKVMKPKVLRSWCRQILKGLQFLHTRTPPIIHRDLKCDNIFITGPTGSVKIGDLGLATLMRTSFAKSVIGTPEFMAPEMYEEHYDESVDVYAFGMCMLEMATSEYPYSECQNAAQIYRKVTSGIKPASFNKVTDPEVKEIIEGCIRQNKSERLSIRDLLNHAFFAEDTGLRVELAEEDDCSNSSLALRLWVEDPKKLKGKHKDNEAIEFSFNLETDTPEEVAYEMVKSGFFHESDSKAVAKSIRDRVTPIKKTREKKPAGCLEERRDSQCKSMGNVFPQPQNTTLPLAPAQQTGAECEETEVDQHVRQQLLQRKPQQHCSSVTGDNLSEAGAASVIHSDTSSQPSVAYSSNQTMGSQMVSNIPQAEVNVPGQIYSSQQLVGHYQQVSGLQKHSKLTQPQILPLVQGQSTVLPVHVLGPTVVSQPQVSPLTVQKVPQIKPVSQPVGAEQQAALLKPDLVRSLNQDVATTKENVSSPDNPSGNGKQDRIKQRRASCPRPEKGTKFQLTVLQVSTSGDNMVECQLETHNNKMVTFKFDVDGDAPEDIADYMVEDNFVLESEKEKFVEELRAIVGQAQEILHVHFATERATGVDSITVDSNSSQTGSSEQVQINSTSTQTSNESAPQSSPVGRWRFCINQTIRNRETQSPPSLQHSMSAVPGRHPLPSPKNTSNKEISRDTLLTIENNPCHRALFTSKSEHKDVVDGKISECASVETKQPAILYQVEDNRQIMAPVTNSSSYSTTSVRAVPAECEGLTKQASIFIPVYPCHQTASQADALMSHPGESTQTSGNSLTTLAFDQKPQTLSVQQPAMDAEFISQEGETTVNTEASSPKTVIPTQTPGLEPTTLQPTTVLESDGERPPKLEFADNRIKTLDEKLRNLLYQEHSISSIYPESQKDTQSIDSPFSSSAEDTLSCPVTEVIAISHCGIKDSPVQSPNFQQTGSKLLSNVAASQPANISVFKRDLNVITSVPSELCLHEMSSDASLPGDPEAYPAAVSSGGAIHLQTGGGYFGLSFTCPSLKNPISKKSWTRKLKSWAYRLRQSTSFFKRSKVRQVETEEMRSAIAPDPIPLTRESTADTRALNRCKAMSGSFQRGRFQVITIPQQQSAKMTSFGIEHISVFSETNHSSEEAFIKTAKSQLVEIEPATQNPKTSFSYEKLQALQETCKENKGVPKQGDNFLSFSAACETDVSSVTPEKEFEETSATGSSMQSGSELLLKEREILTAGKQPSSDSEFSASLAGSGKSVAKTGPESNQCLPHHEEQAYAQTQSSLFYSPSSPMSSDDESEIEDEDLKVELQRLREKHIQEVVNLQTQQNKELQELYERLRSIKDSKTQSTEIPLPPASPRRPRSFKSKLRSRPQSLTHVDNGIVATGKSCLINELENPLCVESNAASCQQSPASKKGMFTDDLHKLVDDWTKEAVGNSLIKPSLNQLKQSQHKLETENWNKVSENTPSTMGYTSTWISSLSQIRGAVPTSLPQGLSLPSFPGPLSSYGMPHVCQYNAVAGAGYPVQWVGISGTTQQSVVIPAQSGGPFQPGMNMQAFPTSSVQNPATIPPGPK", "experiment": "Inhibition of WNK3 assessed as residual activity at 10 uM relative to control"}, "[25]": {"target": "Receptor tyrosine-protein kinase erbB-2 (Homo sapiens) (UniProt P04626)", "experiment": "Inhibition of ERBB2 assessed as residual activity at 10 uM relative to control", "in_short": "as §2"}},
  "note": "Calls of active or inactive are those of the source. The rule behind the calls is not given here.",
  "data": [
    {"smiles": "O=C(Nc1cccnc1)c1cc(-c2ccnc(F)c2)ccc1OCc1ccccc1", "values": [
      {"measurement": "Activity", "setting": "[1]", "result": 114, "unit": "%"},
      {"measurement": "Activity", "setting": "[2]", "result": 56, "unit": "%"},
      {"measurement": "Activity", "setting": "[3]", "result": 77, "unit": "%"},
      {"measurement": "Activity", "setting": "[4]", "result": 61, "unit": "%"},
      {"measurement": "Activity", "setting": "[5]", "result": 57, "unit": "%"},
      {"measurement": "Activity", "setting": "[6]", "result": 59, "unit": "%"},
      {"measurement": "Activity", "setting": "[7]", "result": 79, "unit": "%"},
      {"measurement": "Activity", "setting": "[8]", "result": 63, "unit": "%"},
      {"measurement": "Activity", "setting": "[9]", "result": 48, "unit": "%"},
      {"measurement": "Activity", "setting": "[10]", "result": 57, "unit": "%"},
      {"measurement": "Activity", "setting": "[11]", "result": 104, "unit": "%"},
      {"measurement": "inhibition", "setting": "[12]", "result": "Dose-dependent effect"},
      {"measurement": "Activity", "setting": "[13]", "result": 80, "unit": "%"},
      {"measurement": "Activity", "setting": "[14]", "result": 101, "unit": "%"},
      {"measurement": "Activity", "setting": "[15]", "result": 71, "unit": "%"},
      {"measurement": "Activity", "setting": "[16]", "result": 80, "unit": "%"},
      {"measurement": "Activity", "setting": "[17]", "result": 77, "unit": "%"},
      {"measurement": "Activity", "setting": "[18]", "result": 47, "unit": "%"},
      {"measurement": "Activity", "setting": "[19]", "result": 48, "unit": "%"},
      {"measurement": "Activity", "setting": "[20]", "result": 73, "unit": "%"},
      {"measurement": "inhibition", "setting": "[21]", "result": "Active"},
      {"measurement": "Activity", "setting": "[22]", "result": 81, "unit": "%"},
      {"measurement": "inhibition", "setting": "Mus musculus", "result": "Active"},
      {"measurement": "Activity", "setting": "[23]", "result": 52, "unit": "%"},
      {"measurement": "Activity", "setting": "[24]", "result": 62, "unit": "%"},
      {"measurement": "Activity", "setting": "[25]", "result": 57, "unit": "%"}
    ]}
  ]
}
